# The source made the active and inactive calls. The rule behind the calls is not given here.
# Columns and labels:
# Aspergillus fumigatus [1] = assay: Antifungal activity against Aspergillus fumigatus isolate 06-067-1639 assessed as lowest drug concentration resulting in aberrant hyphal growth after 48 hrs by broth microdilution method; assay type: functional
# Method in brief: (§1)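 Caspofungin tested by modified CLSI M38-A microdilution in RPMI 1640 plus 2% glucose, l-glutamine, MOPS pH 7. Serial dilutions 0.03125 to 16 μg/ml; duplicate plates. MEC = lowest concentration giving aberrant hyphal growth on inverted-microscope examination, read at 48 h.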
# Aspergillus fumigatus [2] = assay: Antifungal activity against Aspergillus fumigatus ATCC 204305 assessed as lowest drug concentration resulting in aberrant hyphal growth after 48 hrs by broth microdilution method; assay type: functional; method in brief: as §1
# Aspergillus fumigatus [3] = assay: Antifungal activity against Aspergillus fumigatus ATCC 204305 assessed as lowest drug concentration resulting in aberrant hyphal growth after 72 hrs by broth microdilution method; assay type: functional
# Aspergillus terreus [4] = assay: Antifungal activity against Aspergillus terreus isolate 06-059-2428 assessed as lowest drug concentration resulting in aberrant hyphal growth after 48 hrs by broth microdilution method; assay type: functional; method in brief: as §1
# Aspergillus terreus [5] = assay: Antifungal activity against Aspergillus terreus isolate 04-188-2548 assessed as lowest drug concentration resulting in aberrant hyphal growth after 48 hrs by broth microdilution method; assay type: functional; method in brief: as §1
# Aspergillus niger [6] = assay: Antifungal activity against Aspergillus niger isolate 05-290-2479 assessed as lowest drug concentration resulting in aberrant hyphal growth after 48 hrs by broth microdilution method; assay type: functional; method in brief: as §1
# Aspergillus niger [7] = assay: Antifungal activity against Aspergillus niger isolate 05-112-3701 assessed as lowest drug concentration resulting in aberrant hyphal growth after 48 hrs by broth microdilution method; assay type: functional; method in brief: as §1
# Aspergillus nidulans [8] = assay: Antifungal activity against Aspergillus nidulans isolate 05-326-1785 assessed as lowest drug concentration resulting in aberrant hyphal growth after 72 hrs by broth microdilution method; assay type: functional
# Aspergillus nidulans [9] = assay: Antifungal activity against Aspergillus nidulans isolate 00-202661 assessed as lowest drug concentration resulting in aberrant hyphal growth after 72 hrs by broth microdilution method; assay type: functional
# Aspergillus flavus [10] = assay: Antifungal activity against Aspergillus flavus ATCC 204304 assessed as lowest drug concentration resulting in aberrant hyphal growth after 48 hrs by broth microdilution method; assay type: functional; method in brief: as §1
# Aspergillus flavus [11] = assay: Antifungal activity against Aspergillus flavus isolate 05-314-1100 assessed as lowest drug concentration resulting in aberrant hyphal growth after 48 hrs by broth microdilution method; assay type: functional; method in brief: as §1
# Aspergillus fumigatus [12] = assay: Inhibition of metabolite production in Aspergillus fumigatus isolate 06-067-1639 assessed as inhibition of glycine betaine production at => 1 ug/ml; assay type: functional, organism-based
# Aspergillus fumigatus [13] = assay: Inhibition of metabolite production in Aspergillus fumigatus isolate 06-067-1639 assessed as inhibition of malate and fumarate production at 2 to 4 ug/ml; assay type: functional
# Aspergillus fumigatus [14] = assay: Inhibition of metabolite production in Aspergillus fumigatus ATCC 204305 assessed as lowest drug concentration required to inhibit 50% malate production after 48 hrs in presence of 0.2 % glucose by NMR spectroscopy; assay type: functional
# Method in brief: (§2)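 A. fumigatus ATCC 204305 incubated 48 h and 72 h with caspofungin in RPMI 1640 containing 0.2% glucose instead of 2%. ¹H NMR of medium. MEP from malate peak area, taken at ≥50% reduction.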
# Aspergillus fumigatus [15] = assay: Inhibition of metabolite production in Aspergillus fumigatus ATCC 204305 assessed as lowest drug concentration required to inhibit 50% malate production after 72 hrs in presence of 0.2 % glucose by NMR spectroscopy; assay type: functional; method in brief: as §2
# Aspergillus fumigatus [16] = assay: Increase in metabolite production in Aspergillus fumigatus isolate 06-067-1639 assessed as paradoxical increase in glycine betain, fumarate, succinate level at 1 ug/ml after 48 hrs; assay type: functional, organism-based
# Aspergillus terreus [17] = assay: Inhibition of metabolite production in Aspergillus terreus isolate 06-059-2428 assessed as lowest drug concentration required to inhibit 50% ethanol production after 48 hrs in presence of 2 % glucose by NMR spectroscopy; assay type: functional
# Method in brief: (§3)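 Cultures grown in RPMI 1640-2% glucose-MOPS with drug series, 48 h. Culture media analysed by 600-MHz ¹H NMR. MEP taken from stack plots and peak integrals of resolved resonances, as lowest drug concentration suppressing nutrient use or metabolite production by ≥50%. Alternative MEP: lowest concentration raising fumarate >50%.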
# Aspergillus niger [18] = assay: Inhibition of metabolite production in Aspergillus niger isolate 05-112-3701 assessed as lowest drug concentration required to inhibit 50% citrate production after 48 hrs in presence of 2 % glucose by NMR spectroscopy; assay type: functional; method in brief: as §3
# Aspergillus nidulans [19] = assay: Inhibition of metabolite production in Aspergillus nidulans isolate 05-326-1785 assessed as lowest drug concentration required to inhibit 50% fumarate production after 72 hrs in presence of 2 % glucose by NMR spectroscopy; assay type: functional
# Method in brief: (§4)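 A. nidulans grows slowly, so spectra were recorded after 72 h incubation in RPMI 1640-2% glucose-MOPS with drug dilutions. 600-MHz ¹H NMR of culture medium. Fumarate peak integrals plotted against drug concentration. MEP = lowest concentration with ≥50% fall in fumarate.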
# Aspergillus nidulans [20] = assay: Inhibition of metabolite production in Aspergillus nidulans isolate 00-202661 assessed as lowest drug concentration required to inhibit 50% fumarate production after 72 hrs in presence of 2 % glucose by NMR spectroscopy; assay type: functional; method in brief: as §4
# Aspergillus fumigatus [21] = assay: Increase in metabolite production in Aspergillus fumigatus isolate 06-067-1639 assessed as lowest drug concentration required to increase >50% glycine betaine production after 48 hrs in presence of 2 % glucose by NMR spectroscopy; assay type: functional
# Aspergillus flavus [22] = assay: Increase in metabolite production in Aspergillus flavus isolate 05-314-1100 assessed as lowest drug concentration required to increase >50% fumarate production after 48 hrs in presence of 2 % glucose by NMR spectroscopy; assay type: functional; method in brief: as §3
# Aspergillus fumigatus [23] = assay: Inhibition of metabolite production in Aspergillus fumigatus ATCC 204305 assessed as lowest drug concentration required to inhibit 50% malate production after 72 hrs in presence of 2 % glucose by NMR spectroscopy; assay type: functional
# Method in brief: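 Caspofungin dilutions with A. fumigatus ATCC 204305 in RPMI 1640-2% glucose-MOPS, incubated 72 h. ¹H NMR of medium. MEP = lowest concentration giving ≥50% fall in malate, glycine betaine or fumarate peak areas.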
# Aspergillus fumigatus [24] = assay: Inhibition of metabolite production in Aspergillus fumigatus ATCC 204305 assessed as lowest drug concentration required to inhibit 50% malate production after 48 hrs in presence of 2 % glucose by NMR spectroscopy; assay type: functional; method in brief: as §3
# Aspergillus terreus [25] = assay: Inhibition of metabolite production in Aspergillus terreus isolate 04-188-2548 assessed as lowest drug concentration required to inhibit 50% ethanol, malate production after 48 hrs in presence of 2 % glucose by NMR spectroscopy; assay type: functional; method in brief: as §3
# Aspergillus niger [26] = assay: Inhibition of metabolite production in Aspergillus niger isolate 05-290-2479 assessed as lowest drug concentration required to inhibit 50% citrate production after 48 hrs in presence of 2 % glucose by NMR spectroscopy; assay type: functional; method in brief: as §3
# Aspergillus fumigatus [27] = assay: Inhibition of metabolite production in Aspergillus fumigatus ATCC 204305 assessed as lowest drug concentration required to inhibit 50% glycine betain, fumarate, malate production after 48 hrs in presence of 2 % glucose by NMR spectroscopy; assay type: functional; method in brief: as §3
# Aspergillus flavus [28] = assay: Increase in metabolite production in Aspergillus flavus ATCC 204304 assessed as lowest drug concentration required to increase >50% fumarate production after 48 hrs in presence of 2 % glucose by NMR spectroscopy; assay type: functional; method in brief: as §3
# Aspergillus fumigatus [29] = assay: Increase in metabolite production in Aspergillus fumigatus ATCC 204305 assessed as paradoxical increase in glycine betaine, fumarate and succinate level at >= 0.5 ug/ml after 48 hrs
compound,measurement,setting,value
CC[C@H](C)C[C@H](C)CCCCCCCCC(=O)N[C@H]1C[C@@H](O)[C@@H](NCCN)NC(=O)[C@@H]2[C@@H](O)CCN2C(=O)[C@H]([C@H](O)CCN)NC(=O)[C@H]([C@H](O)[C@@H](O)c2ccc(O)cc2)NC(=O)[C@@H]2C[C@@H](O)CN2C(=O)[C@H]([C@@H](C)O)NC1=O [CASPOFUNGIN],Activity,Aspergillus fumigatus [1],0.03 µg/mL
same,Activity,Aspergillus fumigatus [2],0.03 µg/mL
same,Activity,Aspergillus fumigatus [3],0.03 µg/mL
same,Activity,Aspergillus terreus [4],0.03 µg/mL
same,Activity,Aspergillus terreus [5],0.03 µg/mL
same,Activity,Aspergillus niger [6],0.5 µg/mL
same,Activity,Aspergillus niger [7],0.5 µg/mL
same,Activity,Aspergillus nidulans [8],4 µg/mL
same,Activity,Aspergillus nidulans [9],2 µg/mL
same,Activity,Aspergillus flavus [10],0.03 µg/mL
same,Activity,Aspergillus flavus [11],0.03 µg/mL
same,Activity,Aspergillus fumigatus [12],inactive
same,inhibition (INH),Aspergillus fumigatus [13],20%
same,Activity,Aspergillus fumigatus [14],0.06 µg/mL
same,Activity,Aspergillus fumigatus [15],0.03 µg/mL
same,Activity,Aspergillus fumigatus [16],Active
same,Activity,Aspergillus terreus [17],0.06 µg/mL
same,Activity,Aspergillus niger [18],0.5 µg/mL
same,Activity,Aspergillus nidulans [19],4 µg/mL
same,Activity,Aspergillus nidulans [20],2 µg/mL
same,Activity,Aspergillus fumigatus [21],1 µg/mL
same,Activity,Aspergillus flavus [22],0.03 µg/mL
same,Activity,Aspergillus fumigatus [23],0.03 µg/mL
same,Activity,Aspergillus fumigatus [24],0.5 µg/mL
same,Activity,Aspergillus terreus [25],0.5 µg/mL
same,Activity,Aspergillus niger [26],0.25 µg/mL
same,Activity,Aspergillus fumigatus [27],0.5 µg/mL
same,Activity,Aspergillus flavus [28],0.03 µg/mL
same,Activity,Aspergillus fumigatus [29],Active

# — ChEMBL document CHEMBL1137658, “Effect of caspofungin on metabolite profiles of Aspergillus species determined by nuclear magnetic resonance spectroscopy” (2007)
